Reference: paper PMC3253719 (Anesthesia and Analgesia, 2010)
Read-outs that look alike come from different tables or passages of the source.

Experiments:
mouse CB2 receptors = settings: cited from earlier work
human CB2 receptor [1] = target: T1, human CB2 receptor (Homo sapiens, UniProt P34972); settings: cited from earlier work
human CB2 receptor [2] = target: T1, human CB2 receptor; settings: cited from earlier work; remark: listed apart in the source
[3] = test system: rodents with spinal nerve ligation; settings: cited from earlier work
human CB2 receptor [4] = target: T1, human CB2 receptor; settings: cited from earlier work; remark: listed apart in the source
human CB2 receptor [5] = target: T1, human CB2 receptor; settings: cited from earlier work; remark: listed apart in the source
rat CB2 receptors [6] = settings: cited from earlier work
rat CB2 receptors [7] = settings: cited from earlier work; remark: listed apart in the source
human CB2 receptors = settings: cited from earlier work
naïve rats [8] = assay: Open-field chamber testing; type: in vivo, rat; settings: 1 mg/kg IP
[9] = test system: rats with spinal nerve ligation; assay: Tactile allodynia, lumbar 5-6 spinal nerve ligation neuropathic pain model; type: in vivo, rat; settings: for Effect on tactile allodynia: several doses
Outline: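 Male Sprague-Dawley rats (120–150 g). Under isoflurane in 100% O2, the left L6 transverse process was removed and the left L5 and L6 spinal nerves were tightly ligated with 6-0 silk. Neuropathy was confirmed by daily von Frey paw-withdrawal thresholds after ≥30 min acclimation on wire mesh. Compounds were given IP; AM630 (5 mg/kg IP) was given 15 min before the test compound. n = 6–12 per group.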

central nervous system = settings: IP; cited from earlier work
rat CB2 receptor [10] = target: T2, rat CB2 receptor (Rattus norvegicus, UniProt Q9QZN9); assay: cAMP activation assay, rat CB2; type: cell-based
T2 sequence (Q9QZN9 1-360): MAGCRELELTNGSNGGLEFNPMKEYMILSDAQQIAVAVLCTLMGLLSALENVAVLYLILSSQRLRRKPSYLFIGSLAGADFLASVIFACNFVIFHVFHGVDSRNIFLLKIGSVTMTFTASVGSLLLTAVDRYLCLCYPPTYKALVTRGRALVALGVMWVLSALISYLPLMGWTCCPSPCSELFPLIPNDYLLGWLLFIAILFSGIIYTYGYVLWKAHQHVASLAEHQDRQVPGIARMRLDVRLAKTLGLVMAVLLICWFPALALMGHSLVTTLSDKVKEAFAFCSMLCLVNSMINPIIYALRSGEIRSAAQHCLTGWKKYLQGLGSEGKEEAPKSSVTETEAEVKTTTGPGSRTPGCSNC

rat CB2 receptor [11] = target: T2, rat CB2 receptor; assay: GTPγ[35S] functional assay, rat CB2; type: biochemical
human CB2 receptor [12] = target: T1, human CB2 receptor; assay: Radioligand competitive binding assay, human CB2
paclitaxel-treated rats = assay: Tactile allodynia, paclitaxel-induced neuropathic pain model in rats; type: in vivo, rat; settings: IP
Outline: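 Male Sprague-Dawley rats (120–150 g) received paclitaxel 1.0 mg/kg IP daily for 4 days (cumulative 4 mg/kg) in 10% Cremophor EL in saline, 1 mL/kg. Baseline was taken on day 0, then daily von Frey hind-paw thresholds (≥30 min acclimation on wire mesh) until neuropathy was confirmed. The test compound was given IP, compared with vehicle-treated rats; n = 5 per group. Values were expressed as %MPE and AUC.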

rat CB1 receptor [13] = target: T3, rat CB1 receptor (Rattus norvegicus, UniProt P20272); assay: cAMP activation assay, rat CB1; type: cell-based
naïve rats [14] = settings: 15 mg/kg IP; historical data ref 24; cited from earlier work
rat CB1 receptor [15] = target: T3, rat CB1 receptor; assay: GTPγ[35S] functional assay, rat CB1; type: biochemical
rat CB2 receptors [16] = assay: Erk1/2; type: cell-based
rat CB1 receptor [17] = target: T3, rat CB1 receptor; assay: Radioligand competitive binding assay, rat CB1
human CB1 receptor [18] = target: T4, human CB1 receptor (Homo sapiens, UniProt P21554); assay: GTPγ[35S] functional assay, human CB1; type: biochemical
[19] = test system: paclitaxel-treated CB2^+/+ mice; assay: Tactile allodynia, paclitaxel-induced neuropathic pain model in CB2^+/+ mice; type: in vivo, mouse; settings: 10 mg/kg IP
Outline: (§1)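 Male CB2+/+ or CB2−/− mice (20–25 g), bred and genotyped in-house, were used in a paclitaxel-induced neuropathy model. Once allodynia was established, the test compound was given at 10 mg/kg IP. Tactile paw-withdrawal thresholds were measured with von Frey filaments after ≥30 min acclimation on a wire-mesh floor; n = 5 per group.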

human CB1 receptor [20] = target: T4, human CB1 receptor; assay: Radioligand competitive binding assay, human CB1; settings: Mean Ki Human CB1, [3H]CP 55,940 was used (footnote b)
human CB2 receptor [21] = target: T1, human CB2 receptor; assay: GTPγ[35S] functional assay, human CB2; type: biochemical
rat CB2 receptor [22] = target: T2, rat CB2 receptor; assay: Radioligand competitive binding assay, rat CB2
[23] = test system: paclitaxel-treated CB2^−/− mice; assay: Tactile allodynia, paclitaxel-induced neuropathic pain model in CB2^−/− mice; type: in vivo, mouse; settings: 10 mg/kg IP
Outline: as §1

T4 sequence (P21554 whole entry): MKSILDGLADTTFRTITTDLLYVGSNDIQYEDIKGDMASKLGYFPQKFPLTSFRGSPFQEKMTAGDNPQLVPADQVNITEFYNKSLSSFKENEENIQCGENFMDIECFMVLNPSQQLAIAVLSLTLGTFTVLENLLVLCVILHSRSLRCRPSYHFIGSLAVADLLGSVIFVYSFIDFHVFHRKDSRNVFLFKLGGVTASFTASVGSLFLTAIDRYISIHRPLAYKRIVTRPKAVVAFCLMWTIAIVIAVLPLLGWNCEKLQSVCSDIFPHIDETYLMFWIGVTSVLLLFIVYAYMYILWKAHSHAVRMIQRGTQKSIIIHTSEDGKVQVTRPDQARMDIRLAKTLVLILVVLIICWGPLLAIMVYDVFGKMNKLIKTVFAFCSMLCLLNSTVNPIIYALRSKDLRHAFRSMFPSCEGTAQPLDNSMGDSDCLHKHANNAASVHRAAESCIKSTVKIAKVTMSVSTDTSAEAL
T1 sequence (P34972 whole entry): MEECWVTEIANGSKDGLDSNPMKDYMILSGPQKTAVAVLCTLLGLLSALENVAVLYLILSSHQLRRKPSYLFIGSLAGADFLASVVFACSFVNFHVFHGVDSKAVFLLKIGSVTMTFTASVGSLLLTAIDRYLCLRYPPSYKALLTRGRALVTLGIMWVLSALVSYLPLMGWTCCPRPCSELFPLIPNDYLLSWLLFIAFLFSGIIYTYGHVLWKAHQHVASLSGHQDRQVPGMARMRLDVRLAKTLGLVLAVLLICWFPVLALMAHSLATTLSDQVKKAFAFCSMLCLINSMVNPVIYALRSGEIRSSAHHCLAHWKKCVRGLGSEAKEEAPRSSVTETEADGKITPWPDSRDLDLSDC
T3 sequence (P20272 whole entry): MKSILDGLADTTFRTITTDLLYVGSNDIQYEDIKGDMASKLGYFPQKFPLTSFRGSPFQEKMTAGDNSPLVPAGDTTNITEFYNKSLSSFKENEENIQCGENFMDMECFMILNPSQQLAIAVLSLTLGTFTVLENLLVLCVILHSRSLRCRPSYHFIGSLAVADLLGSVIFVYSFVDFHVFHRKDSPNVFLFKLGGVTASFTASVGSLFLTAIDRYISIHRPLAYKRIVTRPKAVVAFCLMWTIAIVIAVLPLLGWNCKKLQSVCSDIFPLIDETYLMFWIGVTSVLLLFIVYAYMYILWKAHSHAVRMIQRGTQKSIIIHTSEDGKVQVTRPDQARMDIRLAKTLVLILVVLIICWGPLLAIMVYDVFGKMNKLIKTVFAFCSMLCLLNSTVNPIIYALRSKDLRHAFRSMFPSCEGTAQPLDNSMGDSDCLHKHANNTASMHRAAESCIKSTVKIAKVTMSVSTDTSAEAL

CN1CCCCC1Cn1cc(C(=O)c2cc([N+](=O)[O-])ccc2I)c2ccccc21 (centres unmarked) [AM1241, (2-iodo-5-nitrophenyl)-[1-(1-methylpiperidin-2-ylmethyl)-1H-indol-3-yl]methanone]
Functional behaviour in cAMP inhibition assays, mouse CB2 (mouse CB2 receptors): inverse agonist | Functional behaviour in fluorometric image plate reader functional assays (human CB2 receptor [1]): apparent antagonist | Functional behaviour in cyclase assays (human CB2 receptor [2]): neutral antagonist | Functional behaviour in cyclase assays at lower forskolin concentrations (human CB2 receptor [2]; lower forskolin concentrations): agonist | Effect on tactile allodynia [3]: attenuated tactile allodynia in a dose-related manner | Functional behaviour in Erk activation assays (human CB2 receptor [4]): apparent agonist | Functional behaviour in cAMP inhibition assays, human CB2 (human CB2 receptor [5]): agonist | Functional behaviour in cAMP inhibition assays, rat CB2 (rat CB2 receptors [6]): inverse agonist

CN1CCCCC1Cn1cc(C(=O)c2cc([N+](=O)[O-])ccc2I)c2ccccc21 (single isomer, unassigned; (+)) [(+)AM1241]
Functional character at rat CB2 (rat CB2 receptors [7]): protean agonists | Functional character at human CB2 (human CB2 receptors): protean agonists

Cc1c(C(=O)c2cccc3ccccc23)c2cccc3c2n1[C@H](CN1CCOCC1)CO3 [WIN 55,212-2, reference compound]
Effect on exploratory behavior (distance traveled, ambulatory time, vertical movements, zone entries) (naïve rats [8]): significantly decreased exploratory behavior | Adverse effects ([9]; 3 mg/kg IP): immobility and increased sensitivity to noise and handling | Effect on tactile allodynia ([9]; IP): attenuated tactile allodynia in a dose-related manner | ED50 tactile allodynia ([9]; IP, at 15 minutes, 95% CI = 0.5–0.9 mg/kg): 0.7 mg/kg | Doses with adverse effects in the central nervous system (central nervous system): > 1 mg/kg

CCCCCCC(C)(C)c1ccc([C@@H]2C[C@H](O)CC[C@H]2CCCO)c(O)c1 [CP 55,940, reference compound]
Functional behaviour in cAMP activation assay, rat CB2 (rat CB2 receptor [10]): strong agonist activity | cAMP activation assays Rat CB2 Emax (rat CB2 receptor [10]; forskolin 10 µM, NA = not active at 1 µM): 100% | Functional behaviour in GTPγ[35S] assay, rat CB2 (rat CB2 receptor [11]): agonist activity | EC50 (rat CB2 receptor [11]; read-out: GTPγ[35S] functional assays Rat CB2 EC50, agonism): 2.3 ± 1.8 nM | GTPγ[35S] functional assays Rat CB2 Emax (rat CB2 receptor [11]; relative to efficacy of CP 55,940): 112%

O=C(CCCN1CCC(O)(c2ccc(Cl)cc2)CC1)c1ccc(F)cc1 [haloperidol]
Effect on exploratory behavior (distance traveled, ambulatory time, vertical movements, zone entries) (naïve rats [8]): significantly decreased exploratory behavior

COc1ccc(C(=O)c2c(C)n(CCN3CCOCC3)c3cc(I)ccc23)cc1 [AM630, reference compound]
Effect on paw withdrawal threshold, given alone ([9]; 5 mg/kg IP): had no effect

CCCCCCN1C(=O)/C(=N\NC(=O)c2ccccc2)c2ccccc21 [MDA19, N′-[(3Z)-1-(1-hexyl)-2-oxo-1,2-dihydro-3H-indol-3-ylidene]benzohydrazide]
Ki (human CB2 receptor [12]): 43.3 ± 10.3 nM | Functional behaviour in cAMP activation assay, rat CB2 (rat CB2 receptor [10]): no activity | Effect on mechanical allodynia (paclitaxel-treated rats; versus vehicle-treated rats): suppressed mechanical allodynia | %MPE paw withdrawal threshold AUC versus vehicle (paclitaxel-treated rats; n = 5 per group): significantly different (P < 0.05) | EC50 (rat CB1 receptor [13]): 814 ± 83 nM | Functional behaviour in cAMP activation assay, rat CB1 (rat CB1 receptor [13]): agonist | Emax (rat CB1 receptor [13]; read-out: cAMP activation assays Rat CB1 Emax): 89% | Effect on exploratory behavior (distance traveled, ambulatory time, vertical movements, zone entries) (naïve rats [14]): had no effect on exploratory behavior | EC50 (rat CB1 receptor [15]): 427 ± 35 nM | Functional behaviour in GTPγ[35S] assay, rat CB1 (rat CB1 receptor [15]): agonist | Emax (rat CB1 receptor [15]; read-out: GTPγ[35S] functional assays Rat CB1 Emax): 54% | Activation of Erk1/2 after PTX (rat CB2 receptors [16]; 200 ng/mL PTX 16 hours before 10 µM MDA19): blocked | Functional behaviour in Erk1/2 activation (phosphorylation of Erk1/2) (rat CB2 receptors [16]; 10 µM, 30 minutes, CHO-rCB2 cells): behaved as an agonist and induced phosphorylation of Erk1/2 | Activation of Erk1/2 after AM630 (rat CB2 receptors [16]; 20 µM AM630 30 minutes before 10 µM MDA19): blocked | Ki (rat CB1 receptor [17]): 1130 ± 574 nM | EC50 (human CB1 receptor [18]): 922 ± 56 nM | Functional behaviour in GTPγ[35S] assay, human CB1 (human CB1 receptor [18]): agonist | Emax (human CB1 receptor [18]; read-out: GTPγ[35S] functional assays Human CB1 Emax): 64.5% | EC50 (rat CB2 receptor [11]): 19.7 ± 14 nM | Functional behaviour in GTPγ[35S] assay, rat CB2 (rat CB2 receptor [11]): inverse agonist | Emax (rat CB2 receptor [11]; read-out: GTPγ[35S] functional assays Rat CB2 Emax): -42% | Effect on mechanical allodynia [19]: suppressed mechanical allodynia | Time of peak effect for reversing mechanical allodynia [19]: 30 min | Ki (human CB1 receptor [20]): 150 nM | Antiallodynic effects compared with 1 mg/kg WIN 55,212-2 IP ([9]; 15 mg/kg IP): not significantly different | Antiallodynic effect, area under the curve ([9]; 15 mg/kg versus 5 mg/kg or vehicle): significantly (P < 0.01) greater antiallodynic effect | Effect on tactile allodynia ([9]; IP): attenuated tactile allodynia in a dose-related manner | Antiallodynic effect after pretreatment with AM630 ([9]; MDA19 10 mg/kg IP, AM630 5 mg/kg IP 15 minutes before, P < 0.05): significantly reversed | Efficacy in attenuating tactile allodynia ([9]; after a 15 mg/kg dose IP): 70% ± 10% | EC50 (human CB2 receptor [21]): 83 ± 19 nM | Functional behaviour in GTPγ[35S] assay, human CB2 (human CB2 receptor [21]): agonist | Emax (human CB2 receptor [21]; read-out: GTPγ[35S] functional assays Human CB2 Emax): 65.4% | Ki (rat CB2 receptor [22]): 16.3 ± 2.1 nM | Affinity ratio rat CB2 over rat CB1 (rat CB2 receptor [22]; from Ki values): ~70 fold | Effect on mechanical allodynia [23]: had no effect

COc1ccc2c(c1)c(CCN1CCOCC1)c(C)n2C(=O)c1cccc(Cl)c1Cl [L768242]
Functional character at rat CB2 (rat CB2 receptors [7]): protean agonists | Functional character at human CB2 (human CB2 receptors): protean agonists
